Results from different studies.
Lines come from different studies, so protocols differ.
PIK3CG: Phosphatidylinositol 4,5-bisphosphate 3-kinase catalytic subunit gamma isoform (PIK3CG, Homo sapiens, UniProt P48736)
Inositol-tetrakisphosphate 1-kinase: Inositol-tetrakisphosphate 1-kinase (Homo sapiens, UniProt Q13572)
PTGS2: Prostaglandin G/H synthase 2 (PTGS2, Homo sapiens, UniProt P35354)
CHRM3: Muscarinic acetylcholine receptor M3 (CHRM3, Homo sapiens, UniProt P20309)

O=C1C(=Nc2ccccc2I)c2ccccc2N1Cc1ccc(Br)cc1 — IC50 (PIK3CG; enzyme activity, inhibitor, ADP detection): 5.8 nM
Nc1ncnc2c1ncn2C1CCCC1 — IC50 (Inositol-tetrakisphosphate 1-kinase; enzyme activity, inhibitor): 26 nM
NS(=O)(=O)c1ccc(-n2nc(C(=O)NN=Cc3ccccc3O)cc2-c2ccccc2)cc1 — IC50 (PTGS2; enzyme activity, inhibitor): 1550 nM
CN(C)C(=O)c1cc2cnc(Nc3ccc(-c4cccc5c(=O)cc(N6CCOCC6)oc45)cc3)nc2n1C1CCCC1 — IC50 (PIK3CG; enzyme activity, inhibitor, radiometric): > 10000 nM
O=C(CCNC(=O)CNC(=O)CC(c1ccccc1)(c1ccccc1)c1ccccc1)NC[C@@H]1CCCN(Cc2cccnc2F)C1 — IC50 (CHRM3; ligand displacement, radioligand; cell membranes): 3800 nM
O=C(CCc1ccc(Cl)cc1)N1C(=O)C(=Nc2ccc(Cl)cc2Br)c2ccccc21 — IC50 (PIK3CG; enzyme activity, inhibitor, ADP detection): 9.65 nM
CN(C)C(=O)c1cc2cnc(Nc3ccc(-c4cccc5c(=O)cc(N6CCOCC6)oc45)cn3)nc2n1C1CCCC1 — IC50 (PIK3CG; enzyme activity, inhibitor, radiometric): > 10000 nM
NS(=O)(=O)c1ccc(-n2nc(-c3nnc(CCl)o3)cc2-c2ccccc2)cc1 — IC50 (PTGS2; enzyme activity, inhibitor): 2640 nM
Cc1cccc(N=C2C(=O)N(Cc3ccc(Br)cc3)c3ccccc32)c1 — IC50 (PIK3CG; enzyme activity, inhibitor, ADP detection): 9.8 nM
Nc1ncnc2c1cnn2C1CCCCC1 — IC50 (Inositol-tetrakisphosphate 1-kinase; enzyme activity, inhibitor): 3200 nM
CC(C)NC(=O)COc1cccc(-c2nc(Nc3ccc4[nH]ncc4c3)c3ccccc3n2)c1 — IC50 (UDP-glucuronosyltransferase 1A1 (UGT1A1, Homo sapiens, UniProt P22309); enzyme activity, inhibitor): 60.9 nM
c1ccc(COc2[nH]cnc3ncnc2-3)cc1 — IC50 (Inositol-tetrakisphosphate 1-kinase; enzyme activity, inhibitor): 5300 nM
NS(=O)(=O)c1ccc(-n2nc(-c3nnc(S)o3)cc2-c2ccccc2)cc1 — IC50 (PTGS2; enzyme activity, inhibitor): 3730 nM
CN(C)C(=O)c1cc2cnc(Nc3cncc(-c4cccc5c(=O)cc(N6CCOCC6)oc45)c3)nc2n1C1CCCC1 — IC50 (PIK3CG; enzyme activity, inhibitor, radiometric): 6110 nM
Nc1ncnc2c1ncn2C1CCCO1 (stereo not drawn) — IC50 (Inositol-tetrakisphosphate 1-kinase; enzyme activity, inhibitor, ADP detection): 920 nM
O=C(CCNC(=O)CNC(=O)CC(c1ccccc1)(c1ccccc1)c1ccccc1)NC[C@@H]1CCCN(Cc2ccc(F)nc2)C1 — IC50 (CHRM3; ligand displacement, radioligand; cell membranes): 8200 nM
CN(C)C(=O)c1cc2cnc(Nc3ccc(-c4cccc5c(=O)cc(N6CCOCC6)oc45)c(F)c3)nc2n1C1CCCC1 — IC50 (PIK3CG; enzyme activity, inhibitor, radiometric): > 10000 nM
O=C1C(=Nc2ccc(Cl)cc2)c2ccccc2N1Cc1ccc([N+](=O)[O-])cc1 — IC50 (PIK3CG; enzyme activity, inhibitor, ADP detection): 1.2 nM
NS(=O)(=O)c1ccc(-n2nc(C(=O)NN3C(=O)c4ccccc4C3=O)cc2-c2ccccc2)cc1 — IC50 (PTGS2; enzyme activity, inhibitor): 2640 nM
CN(C)C(=O)c1cc2cnc(Nc3cc(C(F)(F)F)c(-c4cccc5c(=O)cc(N6CCOCC6)oc45)cn3)nc2n1C1CCCC1 — IC50 (PIK3CG; enzyme activity, inhibitor, radiometric): > 10000 nM
Cc1ccc(CN2C(=O)C(=Nc3cccc(Cl)c3)c3ccccc32)cc1 — IC50 (PIK3CG; enzyme activity, inhibitor, ADP detection): 1.11 nM
Nc1ncnc2c1ncn2[C@@H]1O[C@H](CO)C[C@H]1O — IC50 (Inositol-tetrakisphosphate 1-kinase; enzyme activity, inhibitor): 3100 nM
Cc1cccc(N=C2C(=O)N(Cc3cccc(Cl)c3)c3ccccc32)c1 — IC50 (PIK3CG; enzyme activity, inhibitor, ADP detection): 0.96 nM
CN(C)C(=O)c1cc2cnc(Nc3cncc(-c4ccc5c(=O)cc(N6CCOCC6)oc5c4)c3)nc2n1C1CCCC1 — IC50 (PIK3CG; enzyme activity, inhibitor, radiometric): 1200 nM
O=C1C(=Nc2ccccc2I)c2ccccc2N1Cc1ccc([N+](=O)[O-])cc1 — IC50 (PIK3CG; enzyme activity, inhibitor, ADP detection): 1.52 nM
Nc1ncnc2c1ncn2[C@@H]1O[C@H](CO)[C@@H](O)[C@@H]1F — IC50 (Inositol-tetrakisphosphate 1-kinase; enzyme activity, inhibitor): 860 nM
CN(C)C(=O)c1cc2cnc(Nc3cccc4c(=O)cc(N5CCOCC5)oc34)nc2n1C1CCCC1 — IC50 (PIK3CG; enzyme activity, inhibitor, radiometric): 1420 nM
NS(=O)(=O)c1ccc(-n2nc(C(=O)NN=Cc3ccc(O)cc3)cc2-c2ccccc2)cc1 — IC50 (PTGS2; enzyme activity, inhibitor): 1420 nM
FC(F)(F)CN1CC(n2cc(Oc3ccn4nc(Cl)cc4n3)cn2)C1 — IC50 (Very long chain fatty acid elongase 7 (Homo sapiens, UniProt A1L3X0); enzyme activity, inhibitor): > 99000 nM
C=CC(=O)N1CCN(c2nc(=O)n(-c3c(C)ccnc3C(C)C)c3nc(-c4c(O)cccc4F)c(F)cc23)[C@@H](C)C1 — IC50 (GTPase NRas (NRAS, Homo sapiens, UniProt P01111, C181S/C186S/G12C); enzyme activity, inhibitor): 57.2 nM
COc1nc2ccc(Br)cc2cc1[C@@H](c1ccccc1)[C@@](O)(CCN(C)C)c1cccc2ccccc12 — IC50 (Retinal dehydrogenase 2 (ALDH1A2, Homo sapiens, UniProt O94788); enzyme activity, inhibitor, fluorescence; 15 min, pH 7.5): < 10000 nM
O=C1Nc2ccccc2/C1=N/c1ccccc1Br — IC50 (PIK3CG; enzyme activity, inhibitor, ADP detection): 176 nM
CN(C)C(=O)c1cc2cnc(Nc3ccc4c(=O)cc(N5CCOCC5)oc4c3)nc2n1C1CCCC1 — IC50 (PIK3CG; enzyme activity, inhibitor, radiometric): 461 nM
